Most compounds without a hit are left out; they make up all but 2.5% or so of the library.
MEKK2mut PB1 HTS – MEK5 binding signal on mutant MEKK2 PB1, primary screen, biochemical, multiplex bead flow cytometry, Alexa488-MEK5. Alexa488-MEK5 binding to MEKK2 mutant. percent response, % at 10 µM. 290,000 tested, 0.35% active; in the data active means percent response above about 24%, passing the limit was not always enough
Efflux pump mplx – inhibitors of Candida efflux pumps in yeast, primary screen, S. cerevisiae, Nile Red, multiplex | S. cerevisiae Candida pump triplex | inhibition, % at 10 µM | 330,000 tested, 0.44% active | AID 485275, 2010;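 active means plate passing quality check with inhibition over a set limit, or well fluorescence over plate mean plus 4 SD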;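 further: Nile Red retained in pooled yeast measured as flow cytometry median fluorescence; higher means more Nile Red kept so more efflux inhibition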
ABCG2 block – ABCG2 efflux pump inhibitors, primary screen, multiplex with ABCB1, IgMXP3 cells, flow cytometry; JC-1 efflux; Broad substrate specificity ATP-binding cassette transporter ABCG2 (Homo sapiens), Q9UNQ0; 190,000 tested, 0.1% active; inhibition, % at 6.6 µM;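 active means inhibition above 80%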
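Test system: ABCG2 IgMXP3 and barcoded ABCB1 CCRF-Adr cell mix; Schedule: cells with compound and JC-1, 10 min at 25 °C, rotating, no wash; Technique: flow cytometry of retained JC-1 fluorescence; Measure: % inhibition of efflux relative to nicardipine and DMSO; Controls: nicardipine high and DMSO low controls.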
MEKK2wt PB1 HTS – modulators of MEK5 binding to wildtype MEKK2, primary screen, biochemical, multiplex bead flow cytometry, Alexa488-MEK5; Alexa488-MEK5 binding to MEKK2 WT; actives lie on both sides; 290,000 tested, 1.1% active; Mitogen-activated protein kinase kinase kinase 2 (Homo sapiens), Q9Y2U5; binding response (% of control), % at 10 µM; in the data active means binding response below about 67% or above about 130%
ABCB1 block – ABCB1 efflux pump inhibitors, primary screen, cell-based, multiplex, flow cytometry, ABCG2 counter-screen; ATP-dependent translocase ABCB1 (Homo sapiens), P08183; CCRF-Adr cells, JC-1 efflux; inhibition, % at 6.6 µM; 190,000 tested, 0.067% active; in the data active means inhibition above about 40%;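 further: higher value means more JC-1 retained so stronger ABCB1 efflux block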
MEKK3 PB1 HTS – modulators of MEKK3-MEK5 PB1 binding, primary screen, biochemical, wildtype MEKK3, multiplex bead flow cytometry, Alexa488-MEK5; bead-based flow cytometry, Alexa488-MEK5 binding to MEKK3; actives lie on both sides; 0 = blocked by unlabeled MEK5, 100 = vehicle; binding response (% of control), % at 10 µM; 290,000 tested, 1.4% active; AID 1529, 2009;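 active means binding response more than 3 SD above or below the average of its plate-row segment, actives on both sides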;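 further: Alexa488 bead fluorescence after subtracting the streptavidin-only scavenger bead signal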
Target sequence (Q99759 whole entry, looked up): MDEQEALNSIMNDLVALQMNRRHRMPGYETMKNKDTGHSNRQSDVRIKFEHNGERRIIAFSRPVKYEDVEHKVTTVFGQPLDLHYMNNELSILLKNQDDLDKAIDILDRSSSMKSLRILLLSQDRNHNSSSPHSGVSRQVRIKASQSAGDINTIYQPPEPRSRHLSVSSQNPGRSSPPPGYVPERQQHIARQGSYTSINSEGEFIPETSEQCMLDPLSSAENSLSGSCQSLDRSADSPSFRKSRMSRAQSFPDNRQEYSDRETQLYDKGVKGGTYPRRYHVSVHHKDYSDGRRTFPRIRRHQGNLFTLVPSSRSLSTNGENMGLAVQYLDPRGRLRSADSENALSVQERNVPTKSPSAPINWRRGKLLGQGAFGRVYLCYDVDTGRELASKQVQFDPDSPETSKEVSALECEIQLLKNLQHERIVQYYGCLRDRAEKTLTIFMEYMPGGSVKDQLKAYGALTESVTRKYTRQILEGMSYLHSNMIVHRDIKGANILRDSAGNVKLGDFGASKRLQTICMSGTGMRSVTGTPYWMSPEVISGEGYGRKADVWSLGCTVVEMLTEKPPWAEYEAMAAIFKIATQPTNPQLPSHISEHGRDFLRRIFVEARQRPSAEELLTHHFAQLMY
Yeast cmpd fluor – flagged as fluorescent in efflux inhibitor counter-screen | AID 588517 | 1,700 tested, 4% active | fluorescence ratio to DMSO, % at 10 µM | S. cerevisiae AD/pABC3, compound fluorescence, flow cytometry | shares compounds with Efflux pump mplx;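 active means fluorescence ratio to DMSO above its plate's cutoff, the plate mean ratio plus 5 SD, cut at about 210% in these data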;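 further: unstained yeast with no Nile Red so the signal is compound autofluorescence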
Mdr1 pump inh – inhibitors of Candida albicans Mdr1 efflux, confirmation, flow cytometry, singleplex, Cherry Pick1 set | shares compounds with Efflux pump mplx | S. cerevisiae AD/CaMDR1, Nile Red efflux | inhibition, % at 10 µM | 1,700 tested, 1% active; in the data active means inhibition above about 26%;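 further: higher means more Nile Red retained so more efflux inhibition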
CaCdr2 efflux inh – inhibitors of Candida albicans Cdr2 efflux pump, confirmation, S. cerevisiae AD/CaCDR2, flow cytometry, cherry pick 1, singleplex; shares compounds with Efflux pump mplx; Nile Red retention; Nile Red retention ratio vs DMSO, % at 10 µM; 1,700 tested, 4% active; AID 588520, 2011; in the data active means Nile Red retention ratio vs DMSO above about 190%;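 further: higher ratio means more blocking of Cdr2 efflux of the dye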
Cdr1 pump inh – inhibitors of Candida albicans Cdr1 efflux pump, confirmation, S. cerevisiae AD/CaCDR1, flow cytometry, cherry pick 1, singleplex. shares compounds with Efflux pump mplx. Nile Red efflux. inhibition, % at 10 µM. 1,700 tested, 1% active. AID 588522, 2011;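 active means inhibition above the screen-wide mean plus twice its standard deviation, cut at about 32% in these data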
A number is an active result; . = inactive; ? = inconclusive; / = no result shown; + = active, no number.

SMILES	MEKK2mut PB1 HTS	Efflux pump mplx	ABCG2 block	MEKK2wt PB1 HTS	ABCB1 block	MEKK3 PB1 HTS	Yeast cmpd fluor	Mdr1 pump inh	CaCdr2 efflux inh	Cdr1 pump inh
S=C(NCc1ccco1)Nc1ccc(Cl)cn1	.	.	/	.	/	.	/	/	/	/
COC(=O)c1nn(-c2ccccc2)c(=O)cc1Sc1ccc(Cl)cc1	.	0.6	.	?	.	?	.	.	.	.
COc1ccc2noc3c2c1C(=O)c1ccccc1-3	/	0.9	/	/	/	/	.	.	197.1	.
O=C(CNC(=O)OCc1ccccc1)NC1CCCCCC1	.	.	.	.	.	.	/	/	/	/
Cc1ccc2nc(-c3ccccn3)cc(C(=O)NC3CCN(C)CC3)c2c1	.	/	.	.	.	.	/	/	/	/
Cc1ccccc1NC(=O)C[n+]1cc(-c2ccccc2)n2c1CCC2	.	.	/	.	/	.	/	/	/	/
Cc1ccc2[nH]c(C)c(/C=C/c3cc[n+](C)cc3)c2c1	.	20	/	.	/	.	+	.	317	.
O=Cc1cn(CC(=O)Nc2ccc3c(c2)OCO3)c2ccccc12	.	1.1	.	.	.	.	.	.	.	.
Cc1ccc(NC(=O)CSc2nnc(C3CC3)n2C)cc1S(=O)(=O)N1CCCCC1	/	.	/	/	/	/	/	/	/	/
CCn1c2ccccc2c2cc(NC(=O)C(C)Oc3ccc(OC)cc3)ccc21 (centres undefined)	.	.	.	.	.	.	/	/	/	/
CNC(=O)COC(=O)/C=C/c1cn(-c2ccccc2)nc1-c1ccc2c(c1)OCCO2	.	.	.	.	.	.	/	/	/	/
COc1cc(OC)cc(C(=O)N[C@H](C(=O)NCc2ccc(F)cc2)C(C)C)c1	.	.	/	.	/	.	/	/	/	/
Cc1cccc(NNC(=O)c2c(F)cccc2Cl)c1	.	.	/	.	/	.	/	/	/	/
O=C(CNC(=O)c1cccs1)N=Nc1c(O)[nH]c2ccc([N+](=O)[O-])cc12	.	.	/	.	/	.	/	/	/	/
CC(=O)c1ccc(OCc2cc(C(=O)N(C)C(C)c3nccs3)no2)cc1 (centres undefined)	.	/	/	.	/	.	/	/	/	/
CNc1ccccc(-c2ccc3ccccc3n2)c1=O	.	.	.	.	.	.	/	/	/	/
O=C(Cc1ccccc1[N+](=O)[O-])Nc1ccc2c(c1)OCO2	.	1.3	.	.	.	.	.	.	.	.
Cc1ccccc1OCC(O)CN1CCN(C)CC1 (centres undefined)	.	.	.	.	.	.	/	/	/	/
